# Assay results taken from ChEMBL document CHEMBL3272036, “Reactions of 2-acyloxyisobutyryl halides with nucleosides. Synthesis and biological evaluation of some 3"-acyl and 3',5'-diacyl derivatives of 1-beta-D-arabinofuranosylcytosine” (J Med Chem, 1976).
# pEC50: −log10 of the molar value. Active and inactive are the calls of the source. The calls are words filed in the database; no cut-off is given here.
# Tests used:
# Vaccinia virus = test: Antiviral activity against Vaccinia virus IHD infected in African green monkey BGM cells assessed as plaque reduction measured on day 5 by disk diffusion assay; assay type: functional; conditions: Orthopoxvirus vaccinia, 120 h, read-out: ED50 (the source's name)
# L1210 [1] = test: Antitumor activity against mouse L1210 cells allografted in BDF1 mouse assessed as increase in life span at 200 mg/kg, ip administered as single dose relative to vehicle-treated control; assay type: functional; conditions: route intraperitoneal
# How it was run: (§1)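 Single intraperitoneal injection given 24 h after the leukemic cells were introduced, at 100, 200, 500 or 1000 mg/kg. Read-out is % increase in life span (ILS), with the count of 30-day survivors per group recorded (group sizes 7–8 mice).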
# HeLa = test: Cytotoxicity against human HeLa cells after 48 hrs by Coulter counter analysis; assay type: functional; conditions: read-out: ED50 (the source's name)
# L1210 [2] = test: Antitumor activity against mouse L1210 cells allografted in BDF1 mouse assessed as survival at 50 mg/kg, ip administered as single dose measured on day 30 relative to vehicle-treated control; assay type: functional, organism-based; set-up: dose 50 mg/kg
# L1210 [3] = test: Antitumor activity against mouse L1210 cells allografted in BDF1 mouse assessed as increase in life span at 100 mg/kg, ip administered as single dose relative to vehicle-treated control; assay type: functional; conditions: route intraperitoneal; how it was run: as §1
# Herpesviridae sp. = test: Antiviral activity against Herpes Simplex virus HF infected in African green monkey BGM cells assessed as plaque reduction measured on day 5 by disk diffusion assay; assay type: functional; conditions: 120 h, read-out: ED50 (the source's name)
# L1210 [4] = test: Antitumor activity against mouse L1210 cells allografted in BDF1 mouse assessed as survival at 100 mg/kg, ip administered as single dose measured on day 30 relative to vehicle-treated control; assay type: functional, organism-based; set-up: dose 100 mg/kg
# How it was run: (§2)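 Leukemic L1210 cells were introduced into mice. Each compound was then given as a single intraperitoneal injection 24 h later. Activity is expressed as % increase in life span (ILS), with the count of 30-day survivors per group. Doses tested were 100, 200, 500 and 1000 mg/kg.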
# L1210 [5] = test: Antitumor activity against mouse L1210 cells allografted in BDF1 mouse assessed as survival at 1000 mg/kg, ip administered as single dose measured on day 30 relative to vehicle-treated control; assay type: functional, organism-based; set-up: dose 1000 mg/kg; how it was run: as §2
# L1210 [6] = test: Antitumor activity against mouse L1210 cells allografted in BDF1 mouse assessed as increase in life span at 500 mg/kg, ip administered as single dose relative to vehicle-treated control; assay type: functional; conditions: route intraperitoneal; how it was run: as §1
# L1210 [7] = test: Antitumor activity against mouse L1210 cells allografted in BDF1 mouse assessed as survival at 200 mg/kg, ip administered as single dose measured on day 30 relative to vehicle-treated control; assay type: functional, organism-based; set-up: dose 200 mg/kg; how it was run: as §2
# L1210 [8] = test: Antitumor activity against mouse L1210 cells allografted in BDF1 mouse assessed as survival at 500 mg/kg, ip administered as single dose measured on day 30 relative to vehicle-treated control; assay type: functional, organism-based; set-up: dose 500 mg/kg; how it was run: as §2
# L1210 [9] = test: Antitumor activity against mouse L1210 cells allografted in BDF1 mouse assessed as increase in life span at 1000 mg/kg, ip administered as single dose relative to vehicle-treated control; assay type: functional; conditions: route intraperitoneal; how it was run: as §1
# L1210 [10] = test: Antitumor activity against mouse L1210 cells allografted in ip dosed mouse administered as single dose relative to vehicle-treated control; assay type: functional; how it was run: as §2
# L1210 [11] = test: Chemotherapeutic index, ratio of ILSmax for antitumor activity against mouse L1210 cells allografted in BDF1 mouse to ILS30 for antitumor activity against mouse L1210 cells allografted in BDF1 mouse; assay type: functional
# How it was run: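 Dose-response curves were determined in L1210-bearing mice, each receiving a single ip injection 24 h after leukemic cell introduction. Chemotherapeutic index = the dose producing maximum % ILS divided by the dose giving 30% ILS.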
smiles,measurement,setting,value
CCCCCCCC/C=C/CCCCCCCC(=O)OC[C@H]1O[C@@H](n2ccc(N)nc2=O)[C@@H](O)[C@@H]1OC(=O)CCCCCCC/C=C/CCCCCCCC,pEC50,Vaccinia virus,< 4.52
same,ILS at 200 mg/kg,L1210 [1],> 253%
same,EC50,HeLa,2.5 µg/mL
same,Activity,L1210 [2],inactive
same,ILS at 100 mg/kg,L1210 [3],14%
same,pEC50,Herpesviridae sp.,< 4.52
CCCCCCCC/C=C\CCCCCCCCCCCC(=O)O[C@H]1[C@H](O)[C@H](n2ccc(N)nc2=O)O[C@@H]1CO,Activity,L1210 [4],Active
same,Activity,L1210 [5],inactive
same,pEC50,Vaccinia virus,4.76
same,ILS at 200 mg/kg,L1210 [1],> 280%
same,ILS at 500 mg/kg,L1210 [6],-34%
same,Activity,L1210 [7],Active
same,EC50,HeLa,0.16 µg/mL
same,ILS at 100 mg/kg,L1210 [3],> 280%
same,Activity,L1210 [8],inactive
same,pEC50,Herpesviridae sp.,< 4.52
CCCCCCCCCCCC(=O)O[C@H]1[C@H](O)[C@H](n2ccc(N)nc2=O)O[C@@H]1CO,Activity,L1210 [5],inactive
same,pEC50,Vaccinia virus,7.30
same,ILS at 200 mg/kg,L1210 [1],> 257%
same,EC50,HeLa,0.08 µg/mL
same,Activity,L1210 [2],Active
same,ILS at 100 mg/kg,L1210 [3],> 258%
same,ILS at 1000 mg/kg,L1210 [9],-28%
same,pEC50,Herpesviridae sp.,6.60
CCCCCCCCCCCCCCCCCCCCCC(=O)OC[C@H]1O[C@@H](n2ccc(N)nc2=O)[C@@H](O)[C@@H]1O,ILS30,L1210 [10],1 mg/kg
same,ILSmax,L1210 [10],500 mg/kg
same,Activity,L1210 [5],inactive
same,pEC50,Vaccinia virus,6.35
same,ILS at 200 mg/kg,L1210 [1],> 295%
same,ILS at 500 mg/kg,L1210 [6],> 295%
same,Activity,L1210 [7],Active
same,EC50,HeLa,0.04 µg/mL
same,Ratio,L1210 [11],500
same,ILS at 100 mg/kg,L1210 [3],> 228%
same,Activity,L1210 [8],Active
same,ILS at 1000 mg/kg,L1210 [9],45%
same,pEC50,Herpesviridae sp.,4.92
CCCCCC(=O)O[C@H]1[C@H](O)[C@H](n2ccc(N)nc2=O)O[C@@H]1CO,pEC50,Vaccinia virus,6.32
same,ILS at 200 mg/kg,L1210 [1],21%
same,Activity,L1210 [7],inactive
same,EC50,HeLa,0.05 µg/mL
same,Activity,L1210 [2],inactive
same,ILS at 100 mg/kg,L1210 [3],5%
same,pEC50,Herpesviridae sp.,5.82
CCCCCCCCCCCCCCCC(=O)OC[C@H]1O[C@@H](n2ccc(N)nc2=O)[C@@H](O)[C@@H]1O,ILS30,L1210 [10],2 mg/kg
same,ILSmax,L1210 [10],150 mg/kg
same,Activity,L1210 [4],Active
same,pEC50,Vaccinia virus,6.52
same,ILS at 200 mg/kg,L1210 [1],> 224%
same,ILS at 500 mg/kg,L1210 [6],-40%
same,EC50,HeLa,0.08 µg/mL
same,Ratio,L1210 [11],75
same,ILS at 100 mg/kg,L1210 [3],> 257%
same,Activity,L1210 [8],inactive
same,pEC50,Herpesviridae sp.,5.94
CCCCCCCCCC(=O)O[C@H]1[C@H](O)[C@H](n2ccc(N)nc2=O)O[C@@H]1CO,ILS30,L1210 [10],5 mg/kg
same,ILSmax,L1210 [10],150 mg/kg
same,Activity,L1210 [5],inactive
same,pEC50,Vaccinia virus,7.00
same,ILS at 200 mg/kg,L1210 [1],> 224%
same,ILS at 500 mg/kg,L1210 [6],> 161%
same,EC50,HeLa,0.09 µg/mL
same,Ratio,L1210 [11],30
same,ILS at 100 mg/kg,L1210 [3],> 241%
same,ILS at 1000 mg/kg,L1210 [9],-23%
same,pEC50,Herpesviridae sp.,6.47
CCCCCCCC(=O)O[C@H]1[C@H](O)[C@H](n2ccc(N)nc2=O)O[C@@H]1CO,Activity,L1210 [4],inactive
same,Activity,L1210 [5],inactive
same,pEC50,Vaccinia virus,6.96
same,ILS at 200 mg/kg,L1210 [1],48%
same,ILS at 500 mg/kg,L1210 [6],37%
same,Activity,L1210 [7],inactive
same,EC50,HeLa,0.1 µg/mL
same,ILS at 100 mg/kg,L1210 [3],34%
same,Activity,L1210 [8],inactive
same,ILS at 1000 mg/kg,L1210 [9],11%
same,pEC50,Herpesviridae sp.,6.19
CCCCCCCCCCCCCCCC(=O)O[C@H]1[C@H](O)[C@H](n2ccc(N)nc2=O)O[C@@H]1CO,ILS30,L1210 [10],1 mg/kg
same,ILSmax,L1210 [10],200 mg/kg
same,Activity,L1210 [4],Active
same,Activity,L1210 [5],inactive
same,pEC50,Vaccinia virus,6.85
same,ILS at 200 mg/kg,L1210 [1],> 295%
same,ILS at 500 mg/kg,L1210 [6],-20%
same,Activity,L1210 [7],Active
same,EC50,HeLa,0.24 µg/mL
same,Ratio,L1210 [11],200
same,ILS at 100 mg/kg,L1210 [3],> 295%
same,Activity,L1210 [8],inactive
same,ILS at 1000 mg/kg,L1210 [9],-19%
same,pEC50,Herpesviridae sp.,6.17
CCCCCCCCCCCCCCCCCCCCCC(=O)O[C@H]1[C@H](O)[C@H](n2ccc(N)nc2=O)O[C@@H]1CO,ILS30,L1210 [10],2 mg/kg
same,ILSmax,L1210 [10],2000 mg/kg
same,Activity,L1210 [5],Active
same,pEC50,Vaccinia virus,< 4.52
same,ILS at 200 mg/kg,L1210 [1],> 215%
same,EC50,HeLa,1.1 µg/mL
same,Ratio,L1210 [11],1000
same,ILS at 100 mg/kg,L1210 [3],> 200%
same,ILS at 1000 mg/kg,L1210 [9],> 240%
same,pEC50,Herpesviridae sp.,< 4.52
CCCCCCCCCC(=O)OC[C@H]1O[C@@H](n2ccc(N)nc2=O)[C@@H](O)[C@@H]1O,ILS30,L1210 [10],20 mg/kg
same,ILSmax,L1210 [10],500 mg/kg
same,Activity,L1210 [4],inactive
same,pEC50,Vaccinia virus,6.74
same,ILS at 200 mg/kg,L1210 [1],> 114%
same,ILS at 500 mg/kg,L1210 [6],> 122%
same,EC50,HeLa,0.1 µg/mL
same,Ratio,L1210 [11],25
same,ILS at 100 mg/kg,L1210 [3],59%
same,ILS at 1000 mg/kg,L1210 [9],-45%
same,pEC50,Herpesviridae sp.,6.07
CCCCCCCC/C=C\CCCCCCCC(=O)OC[C@H]1O[C@@H](n2ccc(N)nc2=O)[C@@H](O)[C@@H]1OC(=O)CCCCCCC/C=C\CCCCCCCC.Cl,pEC50,Vaccinia virus,4.76
same,ILS at 200 mg/kg,L1210 [1],> 190%
same,EC50,HeLa,1.1 µg/mL
same,Activity,L1210 [2],inactive
same,ILS at 100 mg/kg,L1210 [3],70%
same,pEC50,Herpesviridae sp.,< 4.52
Nc1ccn([C@@H]2O[C@H](CO)[C@@H](O)[C@@H]2O)c(=O)n1 [CYTARABINE],Activity,L1210 [4],inactive
same,Activity,L1210 [5],inactive
same,pEC50,Vaccinia virus,7.15
same,ILS at 200 mg/kg,L1210 [1],7%
same,ILS at 500 mg/kg,L1210 [6],16%
same,Activity,L1210 [7],inactive
same,EC50,HeLa,0.05 µg/mL
same,ILS at 100 mg/kg,L1210 [3],8%
same,Activity,L1210 [8],inactive
same,ILS at 1000 mg/kg,L1210 [9],34%
same,pEC50,Herpesviridae sp.,6.80
